Source: PubChem BioAssay
Autophagy mod: alters autophagy in cells; MEF GFP-LC3 puncta imaging; test concentration mostly 10 µM; calls only at 10 µM (by protocol); 0.98% of 190,000 active; AID 463193;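 active = percentage of spot-positive cells more than 3 SD above its plate mean, without a fluorescence outlier flag or 80% toxicity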;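 also: spot-positive cell cutoff set from DMSO-treated cells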
HCT116 bCat-KO: beta-catenin-lacking colon tumor cell growth suppression; 1.5% of 140,000 active; viability, % at 10 µM; HCT116 beta-catenin knockout viability, CellTiter-Glo, 60 h; active compounds read low; AID 818;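 active = viability at or under a set limit, the compound median less 4 SD, cut at about 6% in these data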;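 also: 0% = Hyamine 1622 control at 20 µM and 100% = untreated cell control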
HCT116 PTEN-null: growth suppressors of cells with PTEN tumor suppressor deletion; HCT116 PTEN-null viability, CellTiter-Glo, 60 h; active compounds read low; viability, % at 10 µM; 1.2% of 140,000 active;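 active = viability at or below a set limit, 4 SD under the median of all tested compounds, cut at about 3.7% in these data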;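 also: PTEN knockout HCT116 line with beta catenin targeted HCT116 as companion control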
Dynein transport: blocks dynein driven cargo transport along microtubules. 3617.4 mouse cells, GR-EGFP nuclear translocation imaging; test concentration mostly 20 µM; stimulated with dexamethasone, 1 µM; active compounds read low. 0.47% of 220,000 active. AID 1381. z-score, hits read low;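 active = plate z-score of nuclear minus cytoplasmic receptor signal below a set negative limit, without overly bright fluorescence or cell loss, cut at about -3.5 in these data, passing the limit was not always enough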;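 also: z-score of nuclear minus cytoplasmic ring GR-EGFP intensity difference per well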
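medium = tetracycline-free induction medium containing charcoal-stripped FBS | also added = 1.0 µM final dexamethasone stimulus | schedule = 48 h induction, 1 h compound, 30 min dex at 37 °C | technique = fixed, Hoechst-stained cells imaged at 10x for EGFP | measure = GR-EGFP nuclear translocation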
Lmaj promast: inhibitors of Leishmania major promastigote growth | Leishmania major promastigotes, resazurin fluorescence viability | inhibition, % at 10 µM | 9% of 200,000 active | AID 1063; in the data active = inhibition above about 50%;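 also: promastigotes grown with compound for 44 hours at 28 °C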
Numbers without * were called inactive; i = inactive; . = no result shown; + = active, no number. Hits are enriched below; roughly 9.2% of the tested compounds scored in any of these assays.

SMILES	Autophagy mod	HCT116 bCat-KO	HCT116 PTEN-null	Dynein transport	Lmaj promast
O=C(Nc1ccccc1N1CCN(c2ccc(F)cc2)CC1)c1ccccc1	i	82.3	78.8	1.22	-5.1
C=CCn1c(=NC(=O)c2ccc(S(=O)(=O)N3CCCc4ccccc43)cc2)sc2cc(S(N)(=O)=O)ccc21	i	68.7	64.3	-0.599	100.0*
C(=N\NC1=Nc2cccc3cccc1c23)/c1ccccc1	i	75.4	96.0	-0.044	8.3
COCCNCCCCOc1ccc(Br)cc1C	i	49.9	45.5	0.217	99.6*
c1nc(N2CCOCC2)c2c3c(sc2n1)CCCC3	i	94.6	102.4	0.455	-2.1
CC1(C)Cc2nc3oc4c(SCC(N)=O)ncnc4c3cc2CO1	.	.	.	0.927	.
COc1ccc(/C=C/C(=O)OCC(=O)Nc2c(C)cccc2C)cc1	i	.	.	-0.21	-4.8
CCOC(=O)c1cnc2sc3c(n2c1=O)CCCC3	i	27.4	21.9	0.0517	100.0*
Cc1ccc(-n2c(C)cc(C3=NNC(=NC4CC4)SC3)c2C)cc1C	i	61.2	71.3	-0.237	87.1*
CC(C)(C)n1nnnc1C(c1cccnc1)N(Cc1ccccc1)Cc1cccs1 (stereo not drawn)	i	55.4	49.6	-1.13	95.7*
COc1ccc(NC(=O)CCl)cn1	.	.	.	1.02	.
CCCOc1ccc(N2C(=O)CC(N(CCOC34CC5CC(CC(C5)C3)C4)C(C)=O)C2=O)cc1 (stereo not drawn)	i	.	.	2	12.1
COc1cc(C(=O)N/N=C/c2sccc2C)cc(OC)c1OC	+	.	.	-0.29	-5.3
Cc1ccc(N2CN(CCc3ccccc3)CNC2=S)cc1	.	.	.	-0.588	.
COc1ccc(-c2nc3ccccc3c(=O)n2NC(=O)c2cccnc2Cl)cc1OC	i	94.6	100.2	0.509	-5.3
CCCCSc1ncnc2[nH]ncc12	.	.	.	1.05	.
O=C1/C(=C/c2ccccc2)Oc2cc(OC(=O)N3CCOCC3)ccc21	i	79.7	79.7	0.149	73.6*
CN(C)S(=O)(=O)NCCNc1ccc(C(F)(F)F)cc1[N+](=O)[O-]	i	.	.	-0.256	-5.2
CSc1ccc(-c2nc(CSCC(=O)NCCCN3CCOCC3)c(C)o2)cc1	i	83.8	88.0	1.34	19.3
CCOC(=O)C1CCN(CC(O)COCc2cccs2)CC1 (stereo not drawn)	i	.	.	0.473	79.1*
O=C1CCc2cc(S(=O)(=O)N3CCN(Cc4ccc5c(c4)OCO5)CC3)ccc2N1	i	84.4	92.3	-0.526	-1.3
O=C(CN1CCC(O)(c2ccc3c(c2)OCO3)CC1)OC1CCCCC1	i	102.8	101.2	0.278	96.9*
COc1ccc([N+](=O)[O-])cc1NC(=O)c1ccc(Br)s1	i	.	.	-0.641	-4.3
O=C(CSCc1ccc(C(=O)O)cc1)Nc1ccc2ccccc2c1	.	.	.	1.88	.
O=C(CSc1n[nH]c(-c2cccnc2)n1)OC1CCCCC1	i	.	.	1.31	3.6
SMILES	Autophagy mod	HCT116 bCat-KO	HCT116 PTEN-null	Dynein transport	Lmaj promast
O=C(N/N=C/c1ccc2c(c1)OCO2)c1sc2cc(Cl)ccc2c1Cl	i	6.4	2.1*	-0.471	10.6
CC1CC(C)CN(C(=O)c2ccc3c(c2NCCO)C(=O)c2ccccc2C3=O)C1 (stereo not drawn)	i	80.1	87.4	2.41	99.3*
O=C(CCc1c[nH]c2ccccc12)NCC1COc2ccccc2O1 (stereo not drawn)	i	.	.	0.235	12.5
CC(C)=CCC/C(C)=C/CCC(C)NCCN1CCNCC1 (stereo not drawn)	+	1.8*	1.8*	0.413	100.5*
Cc1cc(C)n(C(=O)c2ccc([N+](=O)[O-])cc2[N+](=O)[O-])n1	i	88.7	92.0	0.367	99.3*
Fc1cc(F)c2nc(Nc3nc4cc5c(cc4s3)OCO5)sc2c1	i	1.3*	6.4	-0.0744	-9.2
O=C(NCCCN1CCN(c2ccccc2F)CC1)C1CCCN(S(=O)(=O)c2cnc[nH]2)C1 (stereo not drawn)	+	98.5	106.0	0.408	-2.6
O=S(=O)(Nc1ccc2c(c1)oc1ccccc12)N1CCCC1	i	84.3	81.1	0.0447	5.2
C=CCOc1ccccc1CNCc1cccnc1	i	89.5	93.4	-1.01	87.5*
Cc1ccccc1Nc1nc(N)nc(COC(=O)CC2CC3CCC2C3)n1 (stereo not drawn)	i	81.0	77.5	-0.0327	0.2
CCOC(=O)C1CCCN(C(=O)c2ccc(Cl)c(S(=O)(=O)N3CCCCC3)c2)C1 (stereo not drawn)	i	.	.	0.429	-3.7
CCN(CC)C(=O)C1CCCN(c2ccc([N+](=O)[O-])cc2/C=N/NC(=O)c2ccc([N+](=O)[O-])cc2)C1 (stereo not drawn)	i	84.2	82.0	-0.543	52.9*
COc1cc(CNCCN2CCOCC2)ccc1OCc1ccccc1Cl	i	88.7	86.8	-0.31	92.0*
CCC1CCCCN1S(=O)(=O)c1ccc(C(=O)Nc2nnc(-c3ccccc3Cl)o2)cc1 (stereo not drawn)	i	15.9	15.6	0.466	98.6*
OC(COCC1COc2ccccc2O1)CN1CCN(c2ccccn2)CC1 (stereo not drawn)	i	95.2	88.7	0.367	70.4*
O=C(Cn1c(=O)oc2cc(S(=O)(=O)N3CCCCCC3)ccc21)NC1CCCCC1	i	94.1	97.4	-0.7	-10.6
O=S(=O)(Nc1ccc2c(c1)nc1n2CCN(Cc2ccccc2)C1)c1ccc(Cl)cc1	i	89.6	88.8	-2.94	96.9*
O=C(Cc1ccccc1)N[C@@H](Cc1ccc(O)cc1)C(=O)O	.	.	.	-0.0156	.
C=CCc1ccccc1OCC(O)CN1CCN(CCN2C(=O)c3cccc4cccc(c34)C2=O)CC1 (stereo not drawn)	i	2.4*	3.7*	0.276	99.6*
O=C(CSc1nnnn1-c1ccc(O)cc1)c1cc2ccccc2o1	.	.	.	0.115	.
O=C(N/N=C\c1ccco1)Nc1cccc(Cl)c1	i	84.2	89.6	0.133	62.5*
c1cn2c(Nc3ccc4c(c3)OCCO4)c(-c3ccc(N4CCOCC4)cc3)nc2cn1	.	.	.	1.88	.
CCCCC1C(=O)N(c2ccccc2)N(c2ccccc2)C1=O	i	97.9	93.2	-0.322	-9.0
Cn1cc(Cl)c(C(=O)NC(=S)Nc2sc3c(c2C#N)CCCCC3)n1	+	86.0	76.7	-0.061	44.9
Nc1nnn(CC(=O)N/N=C/C=C/c2ccccc2)n1	.	.	.	0.351	.
CC(C)(C)n1nnnc1SCC(=O)Nc1nn(-c2ccccc2)nc1C(N)=O	i	.	.	-0.639	3.9
O=S(=O)(NCC(Nc1ccc(Cl)cc1)c1ccccc1)c1ccc(Cl)cc1 (stereo not drawn)	i	85.3	75.2	0.649	58.3*
Cc1ccc(C(=O)Nc2ccccc2SCC2CSc3nc4ccccc4c(=O)n32)cc1 (stereo not drawn)	i	84.7	74.9	1.22	50.4*
COc1ccc(-n2c(=O)c(CCC(=O)N(C)Cc3ccccc3C)nc3ccccc32)cc1	i	.	.	0.14	65.9*
